# Results as given in ChEMBL document CHEMBL4364284, “Design, Synthesis, and Efficacy Testing of Nitroethylene- and 7-Nitrobenzoxadiazol-Based Flavodoxin Inhibitors against Helicobacter pylori Drug-Resistant Clinical Strains and in Helicobacter pylori-Infected Mice” (J Med Chem, 2019).
# Active and inactive are the calls of the source. The calls are words filed in the database; no cut-off is given here.
# Experiments:
# [1] = Cytotoxicity against human HeLa cells assessed as reduction in cell viability by XTT assay; format: cell-based; details: read-out: MCC50
# Outline: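 HeLa cells grown in DMEM with 10% FBS, penicillin and streptomycin at 37 °C, 5% CO2; 30 000 cells/well. XTT viability read at 450 and 650 nm. MCC50 (50% lysis) came from viability-versus-concentration curves. Two experiments, each in triplicate.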
# [2] = biological target: T1, Flavodoxin (Helicobacter pylori (strain ATCC 700392 / 26695) (Campylobacter pylori)) (UniProt O25776); test: Inhibition of flavodoxin in Helicobacter pylori SS1 assessed as reduction in bacterial growth measured after 48 hrs by resazurin staining-based microdilution method
# T1 sequence (whole entry): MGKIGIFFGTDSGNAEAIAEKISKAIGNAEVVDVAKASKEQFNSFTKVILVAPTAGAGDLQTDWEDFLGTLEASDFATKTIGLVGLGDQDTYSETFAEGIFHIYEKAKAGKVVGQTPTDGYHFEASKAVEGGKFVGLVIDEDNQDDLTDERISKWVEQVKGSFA
# Outline: (§1)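 Broth microdilution in brain heart infusion with 4% FBS. Inoculum diluted to OD600 0.01. Two-fold dilutions from a DMSO stock cover 64–0.031 μg/mL, with DMSO ≤1% v/v. Incubated 48 h at 37 °C under microaerophilic conditions. MIC is the lowest concentration giving complete growth inhibition, read by resazurin colour change and confirmed by spotting on blood agar. Run twice in triplicate.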
# [3] = biological target: T1, Flavodoxin (Helicobacter pylori (strain ATCC 700392 / 26695) (Campylobacter pylori)); test: Inhibition of flavodoxin in Mnz-resistant Helicobacter pylori NCTC 11637 ATCC 43504 assessed as reduction in bacterial growth measured after 48 hrs by resazurin staining-based microdilution method; details: Helicobacter pylori NCTC 11637 = CCUG 17874 = ATCC 43504; outline: as §1
# [4] = biological target: T1, Flavodoxin (Helicobacter pylori (strain ATCC 700392 / 26695) (Campylobacter pylori)); test: Inhibition of flavodoxin in Helicobacter pylori ATCC 700392 26695 assessed as reduction in bacterial growth measured after 48 hrs by resazurin staining-based microdilution method; details: Helicobacter pylori 26695; outline: as §1
# [5] = Therapeutic index, ratio of MCC50 for human HeLa cells to MIC for inhibition of flavodoxin in Helicobacter pylori SS1 assessed as reduction in bacterial growth; format: toxicity; details: HeLa cells versus Helicobacter pylori SS1, read-out: TI
# Outline: (§2)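 TI is MCC50/MIC. For MCC50, HeLa cells (30 000/well, DMEM with 10% FBS) were exposed to compound at 25–1000 μM final. Viability by XTT at 450/650 nm; MCC50 is the concentration giving 50% lysis from viability curves. Run twice in triplicate.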
# [6] = Therapeutic index, ratio of MCC50 for human HeLa cells to MIC for inhibition of flavodoxin in Mnz-resistant Helicobacter pylori NCTC 11637 ATCC 43504 assessed as reduction in bacterial growth; format: toxicity; details: read-out: TI; outline: as §2
# [7] = Therapeutic index, ratio of MCC50 for human HeLa cells to MIC for inhibition of flavodoxin in Helicobacter pylori ATCC 700392 26695 assessed as reduction in bacterial growth; format: toxicity; details: HeLa cells versus Helicobacter pylori ATCC 700392 26695, read-out: TI; outline: as §2
# [8] = Therapeutic index, ratio of MCC50 for human HeLa cells to MIC for inhibition of flavodoxin in metronidazole-resistant Helicobacter pylori isolate 1 assessed as reduction in bacterial growth; format: toxicity; details: read-out: TI; outline: as §2
# [9] = Therapeutic index, ratio of MCC50 for human HeLa cells to MIC for inhibition of flavodoxin in metronidazole-resistant Helicobacter pylori isolate 2 assessed as reduction in bacterial growth; format: toxicity; details: read-out: TI; outline: as §2
# [10] = Therapeutic index, ratio of MCC50 for human HeLa cells to MIC for inhibition of flavodoxin in metronidazole-resistant Helicobacter pylori isolate 3 assessed as reduction in bacterial growth; format: toxicity; details: read-out: TI; outline: as §2
# [11] = Therapeutic index, ratio of MCC50 for human HeLa cells to MIC for inhibition of flavodoxin in clarithromycin/metronidazole-resistant Helicobacter pylori isolate 4 assessed as reduction in bacterial growth; format: toxicity; details: read-out: TI; outline: as §2
# [12] = Therapeutic index, ratio of MCC50 for human HeLa cells to MIC for inhibition of flavodoxin in rifampicin-resistant Helicobacter pylori isolate 5 assessed as reduction in bacterial growth; format: toxicity; details: read-out: TI; outline: as §2
# [13] = Therapeutic index, ratio of MCC50 for human HeLa cells to MIC for inhibition of flavodoxin in clarithromycin/metronidazole-resistant Helicobacter pylori isolate 6 assessed as reduction in bacterial growth; format: toxicity; details: read-out: TI; outline: as §2
# [14] = Stability of the compound in DMSO-d6 at pH 1 incubated for 19 hrs under shaking condition by 1H-NMR analysis; format: physicochemical; details: pH 1, 19 h
# [15] = Toxicity in NMRI mouse infected with Helicobacter pylori SS1 assessed as change in appetite at 1 to 20 mg/100g, po administered daily via gavage for 8 days starting from 1 week post-infection; format: organism-based; details: in vivo
# Outline: (§3)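 Compound in 5–10% DMSO/olive oil (100 μL) given by daily oral gavage for 8 days from day 8. Body weight and appetite were monitored during treatment; infected controls received vehicle alone.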
# [16] = Toxicity in NMRI mouse infected with Helicobacter pylori SS1 assessed as change in body weight at 1 to 20 mg/100g, po administered daily via gavage for 8 days starting from 1 week post-infection; format: organism-based; details: in vivo; outline: as §3
# [17] = Toxicity in NMRI mouse assessed as change in body weight at 1 to 20 mg/100g, po administered daily via gavage for 8 days; format: organism-based; details: in vivo, 192 h
# [18] = test system: Helicobacter pylori; test: Antibacterial activity against Helicobacter pylori SS1 infected in NMRI mouse assessed as bacterial eradication at 10 mg/100g, po administered daily via gavage for 8 days starting from 1 week post-infection and measured 8 days post-last dose relative to control; format: functional
# Outline: (§4)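 From day 8, 100 μL compound in 5–10% DMSO/95–90% olive oil by daily oral gavage for 8 days. Infected controls got vehicle. Killed day 24; stomach homogenates plated 5 days at 37 °C microaerophilic; CFU/g tissue versus control. Mann-Whitney U and unpaired t tests, p ≤ 0.05.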
# [19] = test system: Helicobacter pylori; test: Antibacterial activity against Helicobacter pylori SS1 infected in NMRI mouse assessed as bacterial eradication at 20 mg/100g, po administered daily via gavage for 8 days starting from 1 week post-infection and measured 8 days post-last dose relative to control; format: functional; outline: as §4
# [20] = test system: Helicobacter pylori; test: Antibacterial activity against Helicobacter pylori SS1 infected in NMRI mouse assessed as reduction in gastric colonization at 1 to 20 mg/100g, po administered daily via gavage for 8 days starting from 1 week post-infection and measured 8 days post-last dose; format: functional, organism-based
# Outline: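 Female 6-week-old SPF NMRI mice, seven per condition, infected orogastrically on days 1 and 3 with 100 μL Hp SS1 (5 × 10^8 CFU/mL). From day 8, 100 μL compound in 5–10% DMSO/95–90% olive oil by daily oral gavage for 8 days. Infected controls got vehicle. Killed day 24; stomach homogenates plated 5 days at 37 °C microaerophilic; CFU/g tissue versus control. Mann-Whitney U and unpaired t tests, p ≤ 0.05.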
# [21] = biological target: T1, Flavodoxin (Helicobacter pylori (strain ATCC 700392 / 26695) (Campylobacter pylori)); test: Binding affinity to Helicobacter pylori flavodoxin by thermal upshift assay
# [22] = biological target: T1, Flavodoxin (Helicobacter pylori (strain ATCC 700392 / 26695) (Campylobacter pylori)); test: Binding affinity to Helicobacter pylori flavodoxin by isothermal titration calorimetric method
# [23] = test system: Escherichia coli; test: Effect on growth of Escherichia coli DH5[alpha] after 48 hrs by resazurin-dye based microdilution assay; format: organism-based
# [24] = test system: Staphylococcus aureus; test: Effect on growth of Staphylococcus aureus ATCC 1228 after 48 hrs by resazurin-dye based microdilution assay; format: organism-based
# [25] = Toxicity in specific-pathogen-free C57BL/6J mouse assessed as histopathological changes in liver at 10 to 40 mg/100g, po administered daily via gavage for 8 days hematoxylin-eosin staining based assay; format: organism-based; details: in vivo, 192 h
# Outline: (§5)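 Controls received olive oil with 5% DMSO. Blood by cardiac puncture was analysed for biochemistry on an automatic analyser. Heart, stomach, liver, lung and kidney sections were H&E-stained for histopathology.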
# [26] = Toxicity in specific-pathogen-free C57BL/6J mouse assessed as histopathological changes in heart at 10 to 40 mg/100g, po administered daily via gavage for 8 days hematoxylin-eosin staining based assay; format: organism-based; details: in vivo, 192 h; outline: as §5
# [27] = Toxicity in specific-pathogen-free C57BL/6J mouse assessed as histopathological changes in lung at 10 to 40 mg/100g, po administered daily via gavage for 8 days hematoxylin-eosin staining based assay; format: organism-based; details: in vivo, 192 h; outline: as §5
# [28] = Toxicity in specific-pathogen-free C57BL/6J mouse assessed as histopathological changes in kidney at 10 to 40 mg/100g, po administered daily via gavage for 8 days hematoxylin-eosin staining based assay; format: organism-based; details: in vivo, 192 h; outline: as §5
# [29] = Toxicity in specific-pathogen-free C57BL/6J mouse assessed as change in biochemical parameters at 10 to 40 mg/100g, po administered daily via gavage for 8 days; format: organism-based; details: in vivo, 192 h; outline: as §5
# [30] = Toxicity in specific-pathogen-free C57BL/6J mouse assessed as histopathological changes in stomach by measuring inflammation at 20 to 40 mg/100g, po […] hematoxylin-eosin staining based assay; format: organism-based; details: in vivo, 192 h
# [31] = Toxicity in specific-pathogen-free C57BL/6J mouse assessed as histopathological changes in stomach by measuring hyperplasia at 20 to 40 mg/100g, […] hematoxylin-eosin staining based assay; format: organism-based; details: in vivo, po, 192 h
# [32] = Toxicity in specific-pathogen-free C57BL/6J mouse assessed as histopathological changes in stomach by measuring necrosis of epithelium at 20 to 40 mg/100g, po […] hematoxylin-eosin staining based assay; format: organism-based; details: in vivo, 192 h
# [33] = Toxicity in specific-pathogen-free C57BL/6J mouse assessed as hair loss at 40 mg/100g, po administered daily via gavage for 8 days; format: organism-based; details: in vivo, 192 h
# [34] = Toxicity in specific-pathogen-free C57BL/6J mouse assessed as weight loss at 40 mg/100g, po administered daily via gavage for 8 days; format: organism-based; details: in vivo, 192 h
# [35] = Toxicity in NMRI mouse infected with Helicobacter pylori SS1 assessed as change in body weight at 0.1 to 10 mg/100g, po administered daily via gavage for 8 days starting from 1 week post-infection; format: organism-based; details: in vivo
# [36] = Toxicity in NMRI mouse infected with Helicobacter pylori SS1 assessed as change in appetite at 0.1 to 10 mg/100g, po administered daily via gavage for 8 days starting from 1 week post-infection; format: organism-based; details: in vivo
# [37] = Toxicity in NMRI mouse assessed as change in body weight at 0.1 to 10 mg/100g, po administered daily via gavage for 8 days; format: organism-based; details: in vivo, 192 h
# [38] = test system: Helicobacter pylori; test: Antibacterial activity against Helicobacter pylori SS1 infected in NMRI mouse assessed as reduction in gastric colonization at 1 mg/100g, po administered daily via gavage for 8 days starting from 1 week post-infection and measured 8 days post-last dose; format: functional, organism-based
# Outline: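 Female 6-week-old SPF NMRI mice, 7 per condition, infected orogastrically on days 1 and 3 with 100 μL Hp SS1 (5 × 10^8 CFU/mL). From day 8, compound given daily by oral gavage for 8 days in 100 μL of 5–10% DMSO/95–90% olive oil. Sacrificed day 24; stomach homogenate CFU/g counted after 5 days microaerophilic culture at 37 °C. Infected vehicle-treated controls; Mann-Whitney U and unpaired t tests, p ≤ 0.05.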
structure (smiles),measurement,setting,value
COc1ccc(C[S+]([O-])c2ccc(N)c3nonc23)cc1 (centres undefined),CC50,[1],> 1000 µM
same,MIC,[2],105 µM
same,MIC,[3],53 µM
same,MIC,[4],26 µM
same,selectivity ratio,[5],> 9.5
same,selectivity ratio,[6],> 19
same,selectivity ratio,[7],> 39
same,selectivity ratio,[8],9.5
same,selectivity ratio,[9],9.5
same,selectivity ratio,[10],9.5
same,selectivity ratio,[11],9.5
same,selectivity ratio,[12],9.5
same,selectivity ratio,[13],9.5
same,Stability,[14],Stable
same,Activity,[15],Non-Toxic
same,Activity,[16],Non-Toxic
same,Activity,[17],Non-Toxic
same,Activity,[18],5%
same,Activity,[19],60%
same,Activity,[20],Active
same,Activity,[21],Active
same,Activity,[22],Active
same,Activity,[23],Non-Toxic
same,Activity,[24],Non-Toxic
O=[N+]([O-])/C=C/c1c(F)cc(Cl)cc1F,CC50,[1],36 µM
same,MIC,[2],2.3 µM
same,MIC,[3],2.3 µM
same,MIC,[4],2.3 µM
same,selectivity ratio,[5],16
same,selectivity ratio,[6],16
same,selectivity ratio,[7],16
same,Activity,[25],Non-Toxic
same,Activity,[26],Non-Toxic
same,Activity,[27],Non-Toxic
same,Activity,[28],Non-Toxic
same,Activity,[29],Non-Toxic
same,Activity,[30],Toxic
same,Activity,[31],Toxic
same,Activity,[32],Toxic
same,Activity,[33],Toxic
same,Activity,[34],> 20%
same,Activity,[35],Non-Toxic
same,Activity,[36],Non-Toxic
same,Activity,[37],Non-Toxic
same,Activity,[38],Active
same,Activity,[21],Active
same,Activity,[22],Active
same,Activity,[23],Non-Toxic
same,Activity,[24],Non-Toxic
